Experimental data: ChEMBL document CHEMBL1152567, “Synthesis and analgesic profile of conformationally constrained N-acylhydrazone analogues: discovery of novel N-arylideneamino quinazolin-4(3H)-one compounds derived from natural safrole” (2009)
Activity calls are given as the source filed them.

Columns and labels:
Mus musculus [1] = assay: Antinociceptive activity in po treated Albino mouse assessed as inhibition of acetic acid-induced abdominal constriction treated 1 hr before acetic acid challenge; format: functional; settings: Abdomen
Summary of the method: (§1)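 Albino mice of both sexes (18–23 g), dosed orally as a suspension in 5% arabic gum in saline. Acetic acid given ip 1 h later. Constrictions counted for 20 min, starting 10 min after injection. Expressed as % inhibition versus vehicle controls. Dose–response over 0.3–100 µmol/kg. Mean ± SEM of n animals; one-way ANOVA, Dunnett, P<0.01.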

Mus musculus [2] = assay: Antinociceptive activity in Albino mouse assessed as inhibition of acetic acid-induced abdominal constriction at 100 umol/kg, po treated 1 hr before acetic acid challenge relative to control; format: functional; settings: Abdomen; summary of the method: as §1
Mus musculus [3] = assay: Antinociceptive activity in Albino swiss mouse assessed as inhibition of formalin induced pain at 100 umol/kg, ip treated 1 hr before formalin challenge; format: functional, organism-based
Summary of the method: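 Albino Swiss mice of both sexes (18–25 g), fasted 8 h, dosed ip in 5% arabic gum. 60 min later, 20 µL of 2.5% formalin subplantar in one hind paw. Time spent licking or biting the paw scored at 0–5 min (neurogenic phase) and 15–30 min (inflammatory phase). Mean ± SEM, n=6–12; two-way ANOVA, Bonferroni.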

Rattus norvegicus [4] = assay: Analgesic activity in carrageenan-induced Wistar rat hyperalgesia model assessed as reduction in latency time at 100 umol/kg, ip treated 60 mins before carrageen challenge; format: functional; set-up: scale not given: the % may be the effect or the level left
Summary of the method: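 Wistar rats, dosed ip in 1% tween 80 in saline. Carrageenan 1 mg/paw intraplantar in left paw, saline in right, 100 µL each. Left-paw withdrawal latency on 51 ± 0.1 °C plate at 0, 30, 60, 120, 180, 240 min; cut-off 20 s. Hyperalgesia taken as latency at time 0 minus later latency. Mean ± SEM, n=8–10; one-way ANOVA, Dunnett.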

Mus musculus [5] = assay: Analgesic activity in Swiss mouse assessed as response to thermal stimulation at 100 umol/kg, ip by Hot-plate test; format: functional, organism-based
Summary of the method: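 Swiss mice of both sexes, fasted 8 h, water ad libitum; dosed ip in 1% tween in saline. Placed on plate at 55 ± 0.1 °C; paw licking or withdrawal timed. Two control readings 30 min apart set baseline latency; cut-off three times control mean. Latency recorded every 30 min after dosing for 150 min. Mean ± SEM, n=7.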

Oryctolagus cuniculus = species on record: Oryctolagus cuniculus; assay: Inhibition of arachidonic acid-induced rabbit platelet aggregation by turbidimetric method; format: functional
Summary of the method: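 Rabbits (2.5–3.0 kg) bled from the central ear artery into 3.8% trisodium citrate (9:1). PRP was spun at 1800 rpm and PPP at 3600 rpm, 10 min each at room temperature. PRP was stirred at 900 rpm at 37 °C, with compound or 0.5% DMSO vehicle added 5 min before arachidonic acid (200 µM in methods; 100 µM elsewhere). Read-out was percent of AA aggregation.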

Rattus norvegicus [6] = assay: Antiinflammatory activity in Albino rat assessed as inhibition of carrageenan-induced paw edema at 10 umol/kg, ip; format: functional
Summary of the method: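 Albino rats of both sexes (150–200 g), dosed as a suspension in 1% tween 80 in saline. 1 h later, 1% carrageenan (0.1 mg/paw) into one hind paw subplantar, saline into the other. Paw volumes by plethysmometer at 3 h; edema is the difference between the paws. Expressed as % inhibition versus vehicle controls.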

Rattus norvegicus [7] = assay: Antiinflammatory activity in Albino rat assessed as inhibition of carrageenan-induced paw edema at 100 umol/kg, ip; set-up: scale not given: the % may be the effect or the level left

Row | Compound | inhibition in vivo at 100 µmol/kg (Mus musculus [2]) [%] | inhibition (Oryctolagus cuniculus) | further results
1 | Cc1c(N(C)CS(=O)(=O)[O-])c(=O)n(-c2ccccc2)n1C.[Na+] [DIPYRONE SODIUM] | 36 | – | ED50 (Mus musculus [1]): 144 µmol/kg
2 | C/C(=N\n1c(C)nc2cc3c(cc2c1=O)OCO3)c1cccs1 | 45.3 | inactive | inhibition (Mus musculus [3]): Active; Activity (Rattus norvegicus [4]): 50%; Activity (Mus musculus [5]): inactive; ED50 (Mus musculus [1]; read-out: ED50): 3.5 mg/kg; inhibition (Rattus norvegicus [6]): inactive
3 | Cc1nc2cc3c(cc2c(=O)n1/N=C/c1ccccc1)OCO3 | 17.6 | inactive | –
4 | Cc1nc2cc3c(cc2c(=O)n1/N=C/c1ccncc1)OCO3 | 38.5 | inactive | –
5 | COc1ccc2c(c1)c(CC(=O)O)c(C)n2C(=O)c1ccc(Cl)cc1 [INDOMETHACIN] | – | – | Activity (Rattus norvegicus [7]): 61%
6 | Cc1nc2cc3c(cc2c(=O)n1/N=C/c1cccnc1)OCO3 | 35.2 | inactive | –
7 | Cc1nc2cc3c(cc2c(=O)n1/N=C/c1ccsc1)OCO3 | 34.7 | inactive | –
8 | Cc1nc2cc3c(cc2c(=O)n1/N=C/c1ccccn1)OCO3 | 18.5 | inactive | –
9 | Cc1nc2cc3c(cc2c(=O)n1/N=C/c1cccs1)OCO3 | 10.7 | inactive | –
10 | Cc1nc2cc3c(cc2c(=O)n1/N=C/c1ccco1)OCO3 | 16.9 | inactive | –
11 | Cc1nc2cc3c(cc2c(=O)n1/N=C/c1ccc(N(C)C)cc1)OCO3 | 43 | inactive | inhibition (Mus musculus [3]): Active; Activity (Rattus norvegicus [4]): 50%; Activity (Mus musculus [5]): inactive; ED50 (Mus musculus [1]): 5.4 µmol/kg; inhibition (Rattus norvegicus [6]): inactive
12 | Cc1nc2cc3c(cc2c(=O)n1/N=C/c1ccc(C(C)C)cc1)OCO3 | 32.9 | inactive | –
